Laboratory results taken from PMC5940653 (Leukemia, 2018).

System: STAT3/5 phosphorylation in NK-S1 cells
Assay: Wash-out assay
Format: cell-based
Conditions: NK-S1, 1.0 μM pre-treatment for 2 h
How it was run: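 NK-S1 cells were grown in DMEM with 10% FBS and 10% equine serum, seeded at 2.5 × 10^6 per well, and exposed to 1.0 µM test compound or DMSO for 2 h. Cells were washed twice in PBS and resuspended in complete medium without inhibitor. They were harvested at washout and 0.5, 1, 2 and 4 h later. Phospho- and total STAT3/5 were immunoblotted, 15 μg protein per lane.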

## C[C@@H]1CCN(C(=O)CC#N)C[C@@H]1N(C)c1ncnc2[nH]ccc12 [Tofacitinib]
  recovery of phosphorylated STAT3/5 activity post inhibitor washout: within half an hour
